Reference: publication PMC4860949 (Bioorganic & medicinal chemistry, 2016)
Values joined by “and” are separate entries in the source; they are usually repeats but may differ in a detail not shown here. Identical values can stand only once. “Also recorded” adds a separate entry of the source.

Key:
[1] = test system: Dd2 drug-resistant strain of P. falciparum; assay: Antimalarial bioassay: 72 h in vitro parasite growth assay, SYBR Green I; type: cell-based, Plasmodium falciparum; details: for Antiplasmodial activity (in words): Dd2 drug-resistant strain of P. falciparum; for Concentration at which compound was inactive in antimalarial assay: Dd2 strain, inactive at this (highest tested) dose
Procedure, shortened: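 Ring-stage Dd2 cultures (1% hematocrit, 1% parasitaemia) were grown for 72 h with increasing test compound concentrations at 37 °C in a humidified chamber under low oxygen (5.06% CO2, 4.99% O2, 89.95% N2). Viability was measured by SYBR Green I DNA quantitation. IC50 came from nonlinear regression as the mean of three independent determinations in duplicate, ± S.E.M. Artemisinin served as positive control.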

[2] = test system: HEK293 (Human Embryonic Kidney) cells; assay: In vitro cytotoxicity against HEK293 cells; type: cell-based; details: 24 h
[3] = test system: 3D7 strain of P. falciparum; details: chloroquine-sensitive strain; cited from earlier work

| SMILES | Antiplasmodial activity (in words) [1] | Concentration at which compound was inactive in antimalarial assay [1] | Concentration up to which no inhibition/toxicity to HEK cells was detected [2] | Antiplasmodial activity (in words) ([1]; listed as Betulinic acid (3)) | Inhibition of 3D7 strain of P. falciparum (in words) [3] |
| --- | --- | --- | --- | --- | --- |
| C[C@H]1[C@H](C)CC[C@]2(C(=O)O)CC[C@]3(C)C(=CC[C@@H]4[C@@]5(C)CC[C@H](O)C(C)(C)[C@@H]5CC[C@]43C)[C@H]12 [Compound 5, ursolic acid] | inactive | 40 µM | – | – | – |
| CCCCCC(=O)c1c(O)cc(O)c2c1OC1=C(C(=O)C(C)(C)C(=O)C1(C)C)C2CC(C)C (racemic) [Compound 1, (±)-4,9-dihydro-6,8-dihydroxy-2,2,4,4-tetramethyl-5-hexanoyl-9-isobutyl-1H-xanthene-1,3(2H)-dione] | strong antiplasmodial activity; also recorded: strong antimalarial activity | – | 3.125 µM | – | – |
| CCCCCC(=O)c1c(O)cc(O)cc1O [Compound 6, 1-(2,4,6-trihydroxyphenyl)-1-hexanone] | inactive | 90 µM and 80 µM | – | – | – |
| CC(C)=CCCC1=CCC2(C(=O)C(C)(C)C(=O)C(C)(C)C2=O)C(CC(C)C)C1 (racemic) [Compound 2, (±)-2,2,4,4-tetramethyl-11-isobutyl-9-(4-methyl-3-penten-1-yl)-spiro[5.5]undec-8-ene-1,3,5-trione] | moderate antiplasmodial activity | – | 100 µM | – | – |
| C=C(C)[C@@H]1CC[C@]2(C(=O)O)CC[C@]3(C)[C@H](CC[C@@H]4[C@@]5(C)CC[C@H](O)C(C)(C)[C@@H]5CC[C@]43C)[C@@H]12 [Compound 3, betulinic acid] | – | – | – | moderate inhibitory effect | inhibit |
